{"data": "Assay results from different studies", "BCHE": "Cholinesterase (BCHE, Homo sapiens, UniProt P06276)", "note": "Each line is one published result; the experiments were not run side by side."}
{"Structure (SMILES)": "Nc1ncc(-c2nc(N3CCOCC3)nc(N3CCOCC3)n2)c(C(F)F)n1", "target": "Peripheral plasma membrane protein CASK (CASK, Homo sapiens, UniProt O14936)", "assay": "binding, competition with immobilised ligand", "setting": "10 µM", "quantity": "remaining binding", "value": "77%"}
{"Structure (SMILES)": "COc1cc2c(cc1OC)C(=O)C(CC1CCN(Cc3ccccc3)CC1)C2 (centres unmarked)", "target": "BCHE", "assay": "enzyme activity, inhibitor, Ellman", "setting": "1 µM", "quantity": "inhibition", "value": "22.5%"}
{"Structure (SMILES)": "NC(=O)c1cccc(-c2cccc(OC(=O)NC3CCCCC3)c2)c1", "target": "Cocaine esterase (CES2, Homo sapiens, UniProt O00748)", "assay": "enzyme activity, inhibitor", "setting": "pH 7.4", "quantity": "kinact/KI", "value": "3900 M⁻¹ s⁻¹"}
{"Structure (SMILES)": "C=CCn1c2cc(OC(=O)CCN3CCN(Cc4ccccc4)CC3)ccc2c2ccnc(C)c21", "target": "BCHE", "assay": "enzyme activity, inhibitor, Ellman", "setting": "1 µM", "quantity": "inhibition", "value": "29.9%"}
{"Structure (SMILES)": "COc1ncccc1-c1cnn2ccc(N3CCN(C(=O)OC(C)C)CC3)nc12", "target": "Dual specificity mitogen-activated protein kinase kinase 5 (MAP2K5, Homo sapiens, UniProt Q13163)", "assay": "binding, competition with immobilised ligand", "setting": "1 µM", "quantity": "remaining binding", "value": "65%"}
{"Structure (SMILES)": "C#Cc1n[nH]c2c(-c3cn(C(C)c4ccccn4)c(=O)[nH]c3=O)cc(F)cc12 (centres unmarked)", "target": "Fibroblast growth factor receptor 1 (FGFR1, Homo sapiens, UniProt P11362, V561M)", "assay": "enzyme activity, inhibitor", "setting": "1 µM", "quantity": "inhibition", "value": "11.4%"}
{"Structure (SMILES)": "CCN(CC)CCCC[C@H](NC(=O)[C@H](CC(C)C)NC(=O)[C@H](C)NC(=O)[C@H](Cc1ccccc1)NC(=O)c1ccc(C(C)(C)C)cc1)C(=O)N[C@@H](CO)C(=O)OC", "target": "Chromatin remodeling regulator CECR2 (CECR2, Homo sapiens, UniProt Q9BXF3)", "assay": "thermal stability, DSF", "setting": "25 µM", "quantity": "ΔTm", "value": "0.58 °C"}
{"Structure (SMILES)": "Cc1nn(C)cc1-c1nc2c(N3CCN(Cc4ccc(Cl)cc4)CC3)c(Cl)cnc2[nH]1", "target": "Interferon-induced, double-stranded RNA-activated protein kinase (EIF2AK2, Homo sapiens, UniProt P19525)", "assay": "binding, competition with immobilised ligand", "setting": "1 µM", "quantity": "remaining binding", "value": "95%"}
